pIC50: −log10 of the molar value. Values after ≈ are worked out from the molar mass of the structure shown.
Assays:
Vero = assay: Cytotoxicity against african green monkey Vero cells by SRB assay; assay type: cell-based, Chlorocebus sabaeus; conditions: for pIC50: Chlorocebus sabaeus, Vero, read-out: IC50
Method in brief: (§1)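 Colorimetric cytotoxicity assay. IC50 given as mean ± SD (n = 3), curve fits with R2 > 0.9. Ellipticine served as positive control.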

NCI-H187 = assay: Cytotoxicity against human NCI-H187 cells by SRB assay; assay type: functional, cell-based; conditions: for pIC50: Homo sapiens, NCI-H187, read-out: IC50; method in brief: as §1
[1] = Cytotoxicity against human BC cells by SRB assay; assay type: functional, cell-based; conditions: for pIC50: Homo sapiens, BC, read-out: IC50; method in brief: as §1
KB = assay: Cytotoxicity against human KB cells by SRB assay; assay type: functional, cell-based; conditions: for pIC50: Homo sapiens, KB, read-out: IC50; method in brief: as §1
Plasmodium falciparum = assay: Antiplasmodial activity after 24 hrs against Plasmodium falciparum K1 by [G-3H]hypoxanthine uptake; assay type: functional, organism-based; conditions: K1, 24 h
Method in brief: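 P. falciparum K1 tested by a microculture radioisotope technique, with IC50 as the read-out.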

[2] = test system: Mycobacterium tuberculosis; assay: Antitubercular activity against Mycobacterium tuberculosis H37Ra after 4 days by microplate alamar blue assay; assay type: functional; conditions: 96 h
Method in brief: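 M. tuberculosis H37Ra tested by microplate Alamar Blue assay. MIC was taken as the lowest concentration giving ≥90% growth inhibition.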

Candida albicans = assay: Antifungal activity against Candida albicans; assay type: functional, organism-based
Method in brief: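 Colorimetric growth-inhibition assay against Candida albicans; IC50 values reported.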

SMILES	pIC50 (Vero)	pIC50 (NCI-H187)	pIC50 [1]	pIC50 (KB)	pIC50 (Plasmodium falciparum)	MIC [2]	pIC50 (Candida albicans)	further results
Cc1c2ccncc2c(C)c2c1[nH]c1ccccc12 [ELLIPTECINE]	5.77	5.36	5.92	5.86	–	–	–	–
C[C@H]1[C@@H](O)O[C@@H]2O[C@@]3(C)CC[C@H]4[C@H](C)CC[C@@H]1[C@@]24OO3 [ARTENIMOL]	–	–	–	–	8.40	–	–	–
NNC(=O)c1ccncc1 [ISONIAZID]	–	–	–	–	–	0.37 µM (≈ 0.0507 µg/mL)	–	–
CCCCCCCCC/C=C/C(=O)N[C@H]1C[C@@]2(O)C(=O)[C@@H]([C@H]1O)[C@H](OC)[C@@H]1O[C@@H]12	–	–	–	–	–	–	–	IC50 (Vero; vero): Not Active; IC50 (NCI-H187; nci-h187): Not Active; IC50 ([1]; bc): Not Active; IC50 (KB; kb): Not Active
C[C@@H]1[C@H](O)[C@@H](C)/C=C/C=C/C=C/C=C/C=C/C=C/C=C/[C@H](O[C@@H]2O[C@H](C)[C@@H](O)[C@H](N)[C@@H]2O)C[C@@H]2O[C@](O)(C[C@@H](O)C[C@@H](O)[C@H](O)CC[C@@H](O)C[C@@H](O)CC(=O)O[C@H]1C)C[C@H](O)[C@H]2C(=O)O [AMPHOTERICIN B]	–	–	–	–	–	–	7.52	–
CCCCCCCCC/C=C/C(=O)N[C@H]1C[C@@]2(O)C(=O)C=C[C@@H](Cl)[C@@H]2O[C@H]1O [ISARIOTIN F]	5.54	5.80	5.62	4.80	5.29	60.4 µM (≈ 25 µg/mL)	4.86	–

— ChEMBL document CHEMBL1151838, “Isariotins E and F, spirocyclic and bicyclic hemiacetals from the entomopathogenic fungus Isaria tenuipes BCC 12625” (J Nat Prod, 2009)
